First the molecules themselves.
B1: tRNA (parent)
chain: GUUCCGUUGGCGUAAUGGUAACGCGUCUCCCUCCUAAGGAGAAGACUGCGGGUUCGAGUCCCGUACGGAACG

Fewer inactive variants are shown than the library holds.

Variants of B1 are the subject of the data set. The data set is described as follows: yeast fitness relative to wild type (ratio to wild type); higher = fitter; tRNA-Arg(CCU), competitive growth, 37 C, YPD. The procedure, abridged: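 Amplicons of the tRNA-Arg(CCU) gene were sequenced, 100-nucleotide paired-end, from the start population and from each end population of a pooled yeast competition. The competition, in six parallel replicates, lasted 24 hours in YPD at 37°C. Fitness relative to wild type was calculated from changes in genotype frequencies. Genotypes had to have ≥ 100 starting reads, and estimates < 0.5 were set to 0.5.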
On to GUUCCGUUGGCGUAAUGGUAACGCGUCUCCCUCCUAAGGAGAAGACCGCAGGUUCGAGUCCCGUACGCAACG [U47C G50A G68C], for which the yeast fitness was 0.539.
As for GUUCCGUUGGCGUAAUGGUAACGCGACUCCCUCCUAAGGCGAAGACUGCGGGUUCGAGUCCCGGACGGAACG [U26A A40C U64G], the yeast fitness was 0.538.
For the variant GUUCCGUUGGCGUAAUGGUAUCGCGUCUCCCUCCUAAGGAGAACACUGCGGGUUCGAAUCCCGUGCGGAACG [A21U G44C G58A A65G], the yeast fitness was not above 0.5.
For the variant GUUCCGUUGGCGUAAUGGUAACGCGUCUCCCUCCUAAGGAGAAGACUGCCGGUUCGAGUCCGGUACGGAUCG [G50C C62G A70U], the yeast fitness was 0.606.
For GCUCCGUUGGCGUAAUGGUAACGCGUCUCCCUCCUAAGGAGAAGACUACGGAUUCGAGUCCCGUACGGAACG [U2C G48A G52A], the yeast fitness stood at 0.623.
Take GUUCUGUUGGCGUAAUGGUAACGCGUCUCCCUCCUAAGGAGAAGACUGAGGGUUCGAGUGCCGUACGGAACG [C5U C49A C60G]: the yeast fitness is 0.754.
As to GUUCCGUUGGCGUAUUGGUAUCGCGUCUCCCUCCUAAGGAGAAGACUGCGGGUUCGAGUCCCGUACGGAACG [A15U A21U], the yeast fitness turned out to be 0.708.
For GUUCCGGUGGCGUAAUGGUAACGUGUCUCCCUCCUAAGGAGAAGGCUGCGGGUUCGAGUCCCGUACGGAACG [U7G C24U A45G], the yeast fitness worked out at 0.601.
Consider GUUCCGUUGGAGUAAUGGUAUCGCGUCUCCCUCCUAAGGAGAAGACUGCGGGUUCGAGUCCCGUAUGGAACG [C11A A21U C66U], for which the yeast fitness was not above 0.5.
GUCCCGUUGGCGUAAUGGUAACGCGUCUCCCUCCUAAGGAGAAGACUGCAGGUUCGAGUCCCGUACGGAACG [U3C G50A]: the yeast fitness is 0.961.
As for GUUCCGUUGGCGUAAUAGUAACGCGUCUUCCUCCUAAGGAGAAGACUGCGGGUUCGAGUCCCGUACAGAACG [G17A C29U G67A], the yeast fitness is 0.553.
Then GUUCCGUUGGCGUUAUGGUAACGCGUCUCCCUCCUAAGGAGAAGACUGCGGGUUCGAGUCCCGUACGGAUCG [A14U A70U], with 0.713; and GUUCCAUUGGCGUAAUGGUAACGCGUCUCUCUCCUAAGGAGAAGACUGCGGGUUCGAGUCCCGUCCGGGUCG [G6A C30U A65C A69G A70U], with not above 0.5.
Turning to GUUCCGUUGGCGUAAUGGUAACGCGUCCCCCUCCUAAGGAGAACACUGCGGGUUCCAGUCCCGUACGGAACG [U28C G44C G56C], the yeast fitness amounted to 0.7.
Consider GUUCCGUUGCCGUAAUGGUAAGGCGUCUCCCUACUAAGGAGAAGACUGCGGGUUCGAGUCCCGUACGGAACG [G10C C22G C33A], for which the yeast fitness is 0.581.
Regarding GUCCCGUUGGCGUAAUGGUAACGCGUCUCCCUCCUAAGGAGAAGACUGCGGGUUCGAGUCCCGUAAGGAACG [U3C C66A], the yeast fitness worked out at 0.711.
On to GUUCUGUUGGCGUAAUGGUAAUGCGUGUCCCUCCUAAGGAGAAGACUGCGGGUUCGAGUCCCGUUCGGAACG [C5U C22U C27G A65U], for which the yeast fitness is not above 0.5.
For GUUCCGUUGGGGUAAUGGUAACGGGUUUCCCUCCUAAGGAGAAGACUGCGGGUUUGAGUCCCGUACGGAACG [C11G C24G C27U C55U], the yeast fitness was 0.55.
Take GUUCCGUUGCCGUAGUGGUAACGCGUCUCCCUCCAAAGGAGAAAACUGCGGGUUCGAGUCCCGUACGGAACG [G10C A15G U35A G44A]: the yeast fitness came out at 0.589.
With GUUCCGUUGGCGUAGUGGUAACGCGUCUCCCUCCUAAGGAGAAAACUGCCGGUUCGAGUCCCGUACGGAACG [A15G G44A G50C] the figure was not above 0.5.
Take GUGCCGUUGGCGUAAUGGUCACGCGUCUCCCUCCUAAGGAGAACACUGCGGGUUCGAGUCUCGUACGGAACG [U3G A20C G44C C61U]: the yeast fitness worked out at 0.606.
As to GUUUCGUUGGCGUAAUGGUAACGAGUCUCCCUCCUAAGGAGAAGACUGCGGGUUCGAGGCCUGUACGGAGCG [C4U C24A U59G C62U A70G], the yeast fitness is not above 0.5.
As to GUUCCGUUGGCGUACUGGUAACGCCUCUUCCUCCCAAGGAGAUGACUGCGGGUUCGAGUCCCGUACGGUACG [A15C G25C C29U U35C A43U A69U], the yeast fitness is not above 0.5.
With GUUCCGUUGCCGUAAUGGUAACGCGUCUCCCUGCUAAGGAGAAGACUGCGGGUUCGAGUCCAGUACCGAACG [G10C C33G C62A G67C] the figure was not above 0.5; with GUACUGUUGGCGUAAUGGUAACGCGUCUCCCUCCUAAGGAGGAGACUGCGGCUUCGGGUCCCGUACGGAACG [U3A C5U A42G G52C A57G], not above 0.5; with GUUUCGUUGGCGUAAUGGUAACGCGUCUCCCUCCUAAGGAGAAGGCUGCGGGUUCGAGUCCCGUACGGAACG [C4U A45G], 0.856.
In the case of GUUCCGUUGGCGUAAUGGUAACGCAUCUCACUCCUAAGGAGAAGACUGCGGGUUCGAGUCCCGUACGGAACG [G25A C30A], the yeast fitness is 0.836.
With GUUCCGUUGGCGUAAUGGUAACGCGACUCCCUCCUAAGGAGAAGACUGUGGGUUCGAGUCCCGUACGGAACG [U26A C49U] the figure was 0.865.
With GUUCCGUUGGCGUAAUGGUAACGCGUCUCCCUCCUAAGGAGAAGACUGGGAGUUCGAGUCCCGUACGGAACG [C49G G51A], the yeast fitness turned out to be 0.637.
With GUUCCGUUGGCGUGAUGGUAACGCGUCUUCCUCCUAAGGAGAAGACUGCGGGUUCGAGUCCCGUACGGAACG [A14G C29U] the figure was 0.988; with GUUCCGUUGGCGUAAUGGUAACGCGUCUCCCUCCUAACGAGAAGGCUGCGGGUUCGAGUCCCGUACGGAACG [G38C A45G], 0.641; with GUUCCGUUGGCGUAAUGGUAACGCGUCUCCCGCCUAAGGAGAAGACUCCGGGUUCGACUCCCGUACGGAACG [U32G G48C G58C], not above 0.5.
For GUUCCGUUGGUGUAAUGGCAACGCGUCUCCAUCCUAAGGAGAAGACUGCUGGUUCGAGUCCGGUACGGAACG [C11U U19C C31A G50U C62G], the yeast fitness was not above 0.5.
Take GUUACGUUGGCGUUAUGGUAACGCGUCUCCCUCGUAAGGAGAAGACUGCGGGUUUGAGUCCCGUCCGGAACG [C4A A14U C34G C55U A65C]: the yeast fitness was not above 0.5.
Regarding GUUCGCUUGGCGUAAUGGUAUCGCGUCUCCCUCCUAAGGAGAAGACUGCGGGUUCGAGUCCCGUACGGAACG [C5G G6C A21U], the yeast fitness was determined as 0.544.
In the case of GUUCCGUUGGCGUAAUGGUAACGCGUCUCCCUCCUAAGGGGAACACUGCGGGUUCGAGUCCCGUACGGAACG [A40G G44C], the yeast fitness came to 0.676.
As for GUCCCGUUCGUGUAAUGGUAACGCGUCUCGCUCCUAAGGAGACGACUGCGGGUUCGAGACCCGUACCGCACG [U3C G9C C11U C30G A43C U59A G67C A69C], the yeast fitness is not above 0.5.
GUUCCGUUGGCGUAAUGGUAACGCGUCUCUCUCCUCAGGAGAAGAUUGCGGGAUCGAGUCCCGUACGGAACG [C30U A36C C46U U53A]: the yeast fitness was not above 0.5.

Source of the values: the RNAGym collection of RNA variant scans (doi:10.1126/science.aae0568).
